Source: ChEMBL document CHEMBL1127559, “Syntheses and anticholinesterase activity of tetrahydrobenzazepine carbamates” (J Med Chem, 1994)

Columns and labels:
Mus musculus [1] = species: Mus musculus; assay: Minimal dose to produce side effects was determined for tremor; type: functional
Procedure, shortened: (§1)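 Mice fasted overnight, dosed ip or po at 10 mL/kg and housed singly in novel cages. Salivation, tremor and diarrhea each scored on a 5-point scale at 15, 30 and 60 min post-dose. Value is the minimal dose producing the sign.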

Mus musculus [2] = species: Mus musculus; assay: Minimal dose to produce side effects was determined for diarrhea; type: functional; procedure, shortened: as §1
[3] = Lethal dose was measured at 24 hour in mice following intraperitoneal administration.; type: toxicity, organism-based; conditions: mouse, in vivo, ip
Procedure, shortened: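 Mice fasted overnight and dosed ip at 10 mL/kg, then housed singly in novel cages. Lethality scored over 24 h using at least four dose levels with nine animals per dose. LD50 calculated by Spearman-Karber.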

Acetylcholinesterase = Acetylcholinesterase (Homo sapiens, UniProt P22303); assay: In vitro inhibitory activity against human acetylcholinesterase; type: functional
Chain of Acetylcholinesterase (P22303 whole entry): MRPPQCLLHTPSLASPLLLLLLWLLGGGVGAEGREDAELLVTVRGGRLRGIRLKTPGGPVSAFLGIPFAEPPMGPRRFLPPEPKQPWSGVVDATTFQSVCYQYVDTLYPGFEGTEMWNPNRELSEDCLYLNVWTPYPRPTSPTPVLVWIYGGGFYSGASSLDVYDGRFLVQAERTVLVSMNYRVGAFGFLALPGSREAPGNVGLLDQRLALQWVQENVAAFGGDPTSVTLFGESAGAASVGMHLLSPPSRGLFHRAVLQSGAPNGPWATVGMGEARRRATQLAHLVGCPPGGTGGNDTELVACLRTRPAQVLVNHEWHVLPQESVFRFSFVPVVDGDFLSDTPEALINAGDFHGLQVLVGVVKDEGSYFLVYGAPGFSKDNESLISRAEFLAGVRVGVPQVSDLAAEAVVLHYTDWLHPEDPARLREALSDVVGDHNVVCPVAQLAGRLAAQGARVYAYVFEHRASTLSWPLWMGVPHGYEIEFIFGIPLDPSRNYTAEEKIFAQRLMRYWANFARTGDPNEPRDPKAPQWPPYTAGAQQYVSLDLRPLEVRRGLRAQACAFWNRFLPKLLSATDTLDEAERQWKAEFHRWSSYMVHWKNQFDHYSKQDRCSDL

Mus musculus [4] = species: Mus musculus; assay: Minimal dose to produce side effects was determined for salivation; type: functional; procedure, shortened: as §1
Mus musculus [5] = species: Mus musculus; assay: Minimal dose to produce side effects was determined for salivation in mice; type: functional; procedure, shortened: as §1
Mus musculus [6] = species: Mus musculus; assay: Minimal dose to produce side effects was determined for diarrhea in mice; type: functional; procedure, shortened: as §1
Mus musculus [7] = species: Mus musculus; assay: Minimal dose to produce side effects was determined for tremor in mice; type: functional; procedure, shortened: as §1

SMILES | Dose (Mus musculus [1]) [mg/kg] | Dose (Mus musculus [2]) [mg/kg] | LD50 at 24 h [3] [mg/kg] | IC50 (Acetylcholinesterase) [nM] | Dose (Mus musculus [4]) [mg/kg] | Dose (Mus musculus [5]) [mg/kg] | Dose (Mus musculus [6]) [mg/kg] | Dose (Mus musculus [7]) [mg/kg]
CCCCCCCNC(=O)Oc1ccc2c(c1)C1CCN(CC)C2C1 (stereo unspecified) | 17.8 | 3.2 | 22 | 169 | 17.8 | – | – | –
CCCCCCCNC(=O)Oc1ccc2c(c1)C1(C)CCN(CC)C2C1 (stereo unspecified) | 1.8 | 1 | 4 | 159 | – | – | – | –
CCCCCCNC(=O)Oc1ccc2c(c1)C1CCN(CC)C2C1 (stereo unspecified) | 3.2 | 1.8 | 9 | 125 | 3.2 | – | – | –
CCCCCCNC(=O)Oc1ccc2c(c1)[C@]1(C)CCN(CC)[C@@H]1C2 | 3.2 | 1.8 | 4 | – | 3.2 | – | – | –
CCN1CCC2CC1c1ccc(OC(=O)NC)cc12 (stereo unspecified) | – | – | 1 | 171 | – | – | – | –
CCCCNC(=O)Oc1ccc2c(c1)C1CCN(CC)C2C1 (stereo unspecified) | – | – | – | 206 | – | – | – | –
CCCCCCNC(=O)Oc1ccc2c(c1)C1CCN(C)C2C1 (stereo unspecified) | 3.2 | – | 6 | – | 5.6 | – | – | –
CCCCCCCNC(=O)Oc1ccc2c(c1)C1CCN(C)C2C1 (stereo unspecified) | 10 | – | 18 | 143 | 10 | – | – | –
CCCCCCNC(=O)Oc1ccc2c(c1)C1(C)CCN(CC)C2C1 (stereo unspecified) | – | – | 9 | 133 | – | – | – | –
CCCCCCCNC(=O)Oc1ccc2c(c1)[C@]1(C)CCN(C)[C@@H]1N2C [EPTASTIGMINE] | 10 | 1.8 | – | – | 10 | – | – | –
CNC(=O)Oc1ccc2c(c1)[C@]1(C)CCN(C)[C@@H]1N2C [PHYSOSTIGMINE] | – | – | – | – | – | 0.32 | 0.32 | 0.32
